Tested on: MS2 coat protein
Experiment: apparent Kd, MS2 coat protein; higher = weaker binding; RNA-MaP array; FMN 200 µM where present
Procedure, shortened: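 Designs on Illumina sequencing-chip clusters, transcribed by stalled E. coli RNA polymerase, were exposed to SNAP-549-labelled MS2 coat protein in doubling steps from 0.7 or 1.5 nM up to 3 µM, without and then with constant ligand. The buffer held 100 mM Tris-HCl pH 7.5, 80 mM KCl, 4 mM MgCl2, BSA, DTT, yeast tRNA and Tween-20. Apparent Kd values are medians of filtered per-cluster binding-curve fits to green signal normalised to red-channel RNA signal and control-cluster median Fmax.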

[1] = designed as: OFF switch for flavin mononucleotide, no ligand
[2] = ligand present: flavin mononucleotide, designed as: OFF switch for flavin mononucleotide
[3] = designed as: ON switch for flavin mononucleotide, no ligand
[4] = ligand present: flavin mononucleotide, designed as: ON switch for flavin mononucleotide

Sequence | apparent Kd [1] [nM] | apparent Kd [2] [nM] | apparent Kd [3] [nM] | apparent Kd [4] [nM]
GCCAGGCAUGUAGGAUAUCCAUUGCGUCGCGUUGGAGAAGGGCAGCACACAUGAGGAUCACCCAUGUGGUCUCCCAUGAUGUGU | 209 | 223 |  | 
UGAUCUUGAGUCAGGAUAUGCUGGUAUUUUUACCAGCAGAAGGGACAUGAGGAUCACCCAUGUUCUCACUUUUU | 10.1 | 13.4 |  | 
UGCCAAGCAGGAUAUGCACGUAAUAACAUGAGGAUCACCCAUGUGACCGAUUUAUAUUCUGCAGAAGGGCUUGGUU | 138 | 242 |  | 
GGUACGCAUGUAGGAUAUCGAGCUCAAAGAGCUCGAGAAGGACAUGAGGAUCACCCAUGUCGUCACAGACAGUGACGGCGUACC | 20 | 38.7 |  | 
AUUGUAUAGGAAGGAUAUAGAAUAUUAUUUUAACAUGAGGAUCACCCAUGUAACCUUAUGUGUAGCUAGAAGGUCCAUUUGUUA | 248 | 302 |  | 
UUGGACGUCGUAGGAUAUGUAGGAUAUUCCUACAUGAGGAUCACCCAUGUUGACAUGGAAGAAGGACAGAAGGACGCUGUCCAU |  |  | 576 | 8.85
AGGCUUGCCACAGGAUAUGCUGACAUGAGAGAAGCAGAAGGGUGGUCGACGUUUUGGCGACAUGAGGAUCACCCAUGUUAGCGU |  |  | 178 | 28.3
UUUAACUGCUAGAAGGGUGACAUGAGGAUCACCCAUGUGCUAGGCGUGCAUAAGCACCCUUAGCCACAGGAUAUAGUAGUUGAC |  |  | 112 | 64.5
GUCAGCUCGGGAGGAUAUACAACACUGCUUCGGCAGUGUAUUAAGAUCACAUGAGGAUCACCCAUGUAGAAGGCACGAGCUGAU | 7.79 | 51 |  | 
GAAAAGGUAGGAUAUACGAAAAAAAAGGGUAGAAAAAAUACACAUGAGGAUCACCCAUGUAGAAGGACCAAAAG | 31.5 | 130 |  | 
CGCGGACAAGAGAAGGCCAGACCUCGGAACUUGAGGCACCGCUAGGCAUGGAGGAUAUCUUGACAUGAGGAUCACCCAUGUACA |  |  | 86.3 | 18.1
GCGCUAAAACAGAAGGCCAAAUACAUGAGGAUCACCCAUGUCGAAUCAUGGAGGAUAUGUUAUUAAUUACUCGCAGAUGAGCGC |  |  | 104 | 11.8
UCGGCGCGAGGAUAUGCGGUUGCUCCCUAGGGUCGGAGCGUACAUGAGGAUCACCCAUGUAGAAGGCGCGCCGC | 16.2 | 16.3 |  | 
GUCCGAAGGGAGAAGGGCUAGGAGGUCCAGCUUAUGUGUGUUGCAACAUGAGGAUCACCCAUGUAGCAGGAUAUCCCUUGUACA | 54.2 | 267 |  | 
UCGUAUAUACAAGGAUAUCAAUUAUUGCUAAAUUCAACAUGAGGAUCACCCAUGUAACUAUGGAGUGAGAAGGUGUAAUGACUU |  |  | 504 | 476
GGAUGACAAAGUCAUCCAAUACGAACAUGAGGAUCACCCAUGUAGGAUAUGCUUCUCAAAGAGAAGCAGAAGGACAUGUGUCUU | 28.7 | 158 |  | 
GUAGCUAUCGGAGGAUAUUCAUACCGGAAACGGACAUGAGGAUCACCCAUGUGGCGAAAGCCUUGGGAGAAGGUCGAUAGCUAC |  |  | 308 | 10.5
AAUUUACAGCUAGGAUAUACAUGAGGAUCACCCAUGUAAUGAUCGGAUCUUAUGAUCGUAUCAGUGUAGAAGGAGCAAAUAAGA | 12.3 | 21.3 |  | 

Sequence | apparent Kd [1] [nM] | apparent Kd [2] [nM] | apparent Kd [3] [nM] | apparent Kd [4] [nM]
CCUAGUCACUCACAUGAGGAUCACCCAUGUCGGUGCCGCCGACAGGAUAUCUAAAUGUAAAAUCUAGAGAAGGGUCGAACCAUC |  |  | 455 | 609
UUCAUGUGAGGAUAUCAGUAGUAAAAAAAUAAAAUUACUACUGAGAAGGCACAUGAGGAUCACCCAUGUCCUUC | 62.5 | 40.8 |  | 
UUUUUGUGAGGAUAUGCAAUAUCUUCUAUUUAUUAUUAAUUGCAGAAGGCACAUGAGGAUCACCCAUGUAUUUU | 19.2 | 24.2 |  | 
AUAUGAGAAGCAGGAUAUGUGAAAAAAAAACAUACAGAAGGGUUUAUGGGACAACAUGAGGAUCACCCAUGUUCUCUGUGAUGA |  |  | 65.2 | 71
GUACGUGGACAGAAGGCGACAUGAGGAUCACCCAUGUUGGCUCGGGUAUGACCAAUCCGCAUGAUCGAGGAUAUGUCUGCGGGC | 199 | 14.8 |  | 
AGUGCCUCGAGAGGAUAUAACAUGAGGAUCACCCAUGUAACAGAGGUGGAAACACCUCUGAAAUGUUAGAAGGCUCGAGGCACA | 40.7 | 53.2 |  | 
GGACGGAAAGUGAGGAUAUGCUCUACCUCGGUAGAGCAGAAGGCACAUGAGGAUCACCCAUGUGAUUGCUGUUC | 27.1 | 261 |  | 
GGUGUACAUGAGGAUCACCCAUGUCGUACGACAUGAGGAUAUGUACAGACUUCGGUCUGUACAGAAGGCAUGUGUC |  |  | 249 | 26.4
GCCUGCUGGCGAGGAUAUUCUGUGAGGUUCCGGCUCGUGUCUGUUACAUGAGGAUCACCCAUGUGGGAGAAGGUGUCUGUGGCC | 6.15 | 6.13 |  | 
AAGGACUGUAAUAAUGUAGAAAUACAUGAGGAUCACCCAUGUAAGGAUAUCGUCAGGAAUACUGACGAGAAGGUACAUCAGUCC |  | 25.8 |  | 
AUUGACUGAGGAUAUUGUACUGCUGACAUGAGGAUCACCCAUGUAUGCUAACUCGGCCGUCGAGAAGGCAGUAAUG | 39 | 27.3 |  | 
ACGGCUAACCCAGUUUAAAUCUCAAGAAGGGUACACUGGGCAAGGUACAUGAGGAUCACCCAUGUACAGGAUAUUGAGAUGAGA | 25.6 | 45.4 |  | 
UUUUAACAUGAGGAUCACCCAUGUGAGGAUAUCGAUUUUUUUAUUAAUAUUAAUAAAACGAGAAGGCACAUUUU | 76.2 | 75.9 |  | 
AAGUAGUGAGGAUAUACAUGGAUAUACAUUCAUGUGGACCUACAUGAGGAUCACCCAUGUAGAAGGCACUACUA | 42.6 | 61.6 |  | 
CGCUAAUUAAUUAUAUUAAUUAUACAGGAUAUGUAACAUGAGGAUCACCCAUGUAUUCAAUGUAAACAGAAGGGUAUAUUAGCG | 10.7 | 16.2 |  | 
AAGUCACAUGAGGAUCACCCAUGUCGUAAACGAUGAGGAUAUAGGAAGAAAAAAAAAAAACUAGAAGGUAUUACAA |  |  | 59.8 | 55.9
GCAGCUAAUGCAGGAUAUCAGCACGUGUAGUGCUGAGAAGGGCACAUGAGGAUCACCCAUGUGAUCAAUUAAUAUUAAUGCUGC | 24.9 | 152 |  | 
GCCGGGUAGGCAGGAUAUCCUCGCGCAAACACAUGAGGAUCACCCAUGUACACAAAACGUGAUAUGGAGAAGGGCCGACCCACG |  |  | 24.2 | 5.66
